Compound activity from PubChem BioAssay.
Most compounds without a hit are left out; they make up all but 2.3% or so of the library.
SUMO1-SIM PPI: modulators of human SUMO1-mediated protein-protein interactions | SUMO1 binding to a labelled peptide, TR-FRET, 1 h | inhibition, % at 20 µM | actives 0.33% (n = 360,000) | AID 602429 | P63165; in the data active = inhibition above about 37%
Target sequence (P63165 whole entry, looked up): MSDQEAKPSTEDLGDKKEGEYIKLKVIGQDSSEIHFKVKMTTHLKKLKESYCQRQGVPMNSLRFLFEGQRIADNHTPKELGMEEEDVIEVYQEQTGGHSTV
Rpn11 inh: blocks the human proteasome subunit Rpn11 | inhibition, % at 20 µM | O00487 | actives 0.59% (n = 360,000) | human 26S proteasome, Ub4-pepOG fluorescence polarization; 20S core pre-blocked with epoxomicin;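 active = inhibition at 20 µM, scaled to each plate's controls, above about 33%, limit read from the data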
MT1-MMP act inh: MT1-MMP (human) activation inhibition; AID 651647; P50281; HT1080 RFP-PRO-GFP cells, GFP/RFP ratio fluorescence, overnight; percent of plate control window, DMSO zero; GFP/RFP ratio change, % at 20 µM; actives 0.061% (n = 360,000);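 active = GFP/RFP ratio change of at least 30% with cell ATP level not reduced by more than half and red fluorescence within 50% of control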
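Assay system – RFP-PRO-GFP reporter HT1080 cells · Compound dosing – single dose of 20 µM compound, 1% DMSO final · Incubation – overnight compound exposure at 37 °C · Measure – GFP/RFP fluorescence ratio · Benchmarks – DMSO wells and RFP-L50D-GFP cells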
SKN-1 block: inhibitors of C. elegans SKN-1; AID 624304; actives 0.49% (n = 360,000); inhibition, % at 21.8 µM; C. elegans VP596 Pgst-4::GFP/RFP ratio, acrylamide-induced, 24 h;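 active = interference check ratio from 0.5 to 1.5 plus GFP to RFP signal ratio inhibition reaching or exceeding a fixed threshold, cut at about 30% in these data, passing the limit was not always enough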
DNMT1 inh: blocks human DNA methyltransferase DNMT1 | DNMT1 molecular beacon, Hinp1I cleavage, fluorescence | inhibition (reported as % activation of signal), % at 10 µM | actives 0.83% (n = 360,000) | AID 588458; in the data active = inhibition above about 50%
CSN inh: blocks human CSN-mediated cullin deneddylation; AID 651999; Q92905; actives 0.38% (n = 360,000); Purified CSN, SCF-Nedd8-OG deneddylation, fluorescence polarization; inhibition, % at 12.5 µM;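 active = pattern-corrected inhibition above about 35%, with an unprinted fluorescence ratio check between 0.5 and 1.5, limit read from the data, passing the limit was not always enough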;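 note: 0% = enzyme with substrate and 100% = substrate without enzyme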
Target sequence (Q92905 whole entry, looked up, one chain of several): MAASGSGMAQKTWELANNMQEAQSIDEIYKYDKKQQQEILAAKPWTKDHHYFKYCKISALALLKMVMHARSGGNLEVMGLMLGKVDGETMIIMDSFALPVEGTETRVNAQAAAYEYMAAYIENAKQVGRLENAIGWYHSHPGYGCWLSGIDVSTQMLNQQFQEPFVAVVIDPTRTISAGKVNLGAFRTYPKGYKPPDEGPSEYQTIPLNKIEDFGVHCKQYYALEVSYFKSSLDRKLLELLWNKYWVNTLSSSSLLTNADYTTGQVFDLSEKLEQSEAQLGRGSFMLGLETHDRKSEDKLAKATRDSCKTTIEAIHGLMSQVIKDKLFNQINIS
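Assay system: purified human Csn5 enzyme expressed in HEK293T cells; Input: 0.24 nM Csn5 enzyme, final concentration; Reagent: 10 nM SCFSkp2-Nedd8OG; Compound dosing: 12.5 µM single point; Times: reaction 90 min, room temperature; Technique: fluorescence polarization readout.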
An asterisk follows results filed as active; x = no result shown.

SMILES	SUMO1-SIM PPI	Rpn11 inh	MT1-MMP act inh	SKN-1 block	DNMT1 inh	CSN inh
CCCCn1c(=O)[nH]c2nc3cc(N)ccc3nc2c1=O	-19.5	-179.4	-168.3	-54.0	54.1*	-71.0
COc1ccc(C2(c3ccc(OC)cc3)NC(=O)N(CC(=O)NC3CCS(=O)(=O)C3)C2=O)cc1 (stereo unspecified)	-2.5	0.6	-3.8	40.3*	6.2	0.9
NC(=O)c1c(NC(=O)Cn2nc(C(=O)O)c3ccccc3c2=O)sc2c1CCC2	66.0*	4.7	2.2	-0.6	-13.4	11.3
COc1ccc2c(c1)CC/C(=C/c1ccco1)C2=O	-12.9	6.9	3.1	59.6*	-2.9	4.7
CCOc1ccc(NC(=O)CN(c2ccc([N+](=O)[O-])cc2)S(=O)(=O)c2ccccc2)cc1	-15.1	-6.4	-1.0	6.2	7.7	-3.7
CC(C)(C)n1nnnc1C(c1cc2ccccc2o1)N1CCN(C(=O)OCc2ccccc2)CC1 (stereo unspecified)	1.4	x	-7.0	19.2	x	-4.3
O=C(CSc1nnc(CNc2ccc(F)cc2)n1Cc1ccco1)NC1CC1	-2.9	11.5	-10.5	46.4*	-6.2	3.7
CCn1nc(CCC(=O)O)c2ccccc2c1=O	1.4	-8.1	-6.0	41.0*	0.7	0.4
C/C(=N\Nc1ccc(C(=O)c2c(C)cc3ccccn23)cc1[N+](=O)[O-])c1ccc(O)cc1	-11.4	-8.2	14.0	-0.7	-6.7	-0.4
CN(C)c1ccc(-c2csc(C(O)c3ccc(F)c(F)c3)n2)cc1 (stereo unspecified)	-3.5	-5.1	-2.1	6.4	-12.6	-8.4
CC(=O)c1ccc(NC(=O)c2cccc(N3C(=O)c4ccccc4C3=O)c2)cc1	83.6*	58.8*	0.6	-5.7	40.2	131.6
O=C(c1ccccc1)c1sc(Nc2ccc3c(c2)OCO3)nc1-c1ccccc1	-1.5	20.2	-5.9	13.9	-14.9	-2.6
COc1cccc(-c2cc3nc(NCCN4CCCC4)n(C)c(=O)c3s2)c1	-39.4	-2.9	0.7	6.5	-4.2	-1.1
Cc1ccc(C)c(NC(=O)c2cc3ccccc3o2)c1	0.5	1.6	-6.7	40.5*	-1.8	-0.3
CCC(CO)Oc1cc(NC(=O)c2ccccc2N)c2ncn(C(C)C)c2c1 (stereo unspecified)	6.4	15.1	0.3	2.1	-7.4	4.9
O=C(CSc1nnc(CNC(=O)c2ccccc2F)o1)NCc1ccco1	-5.5	-0.6	4.4	4.2	0.3	39.8*
CC(C)CC1C(=O)N(Cc2cn(Cc3ccco3)nn2)CCS(=O)(=O)N1Cc1ccc(-c2cccc(N(C)C)c2)cc1 (stereo unspecified)	4.0	5.2	-1.5	21.7	-19.6	4.3
CCOCCC(=O)Nc1ccc2c(c1)c(=O)n(C)n2C/C=C/c1ccccc1	4.9	6.9	2.8	9.1	1.7	4.7
COc1ccc(NC(=O)c2cc(-c3ccco3)nc3ccccc23)cc1	-1.2	-6.0	-6.1	2.9	11.5	5.8
C#CCSc1nnc(-c2cccc3ccccc23)o1	-15.2	3.3	6.2	82.2*	-4.1	0.8
COC(=O)C[C@H]1CC[C@@H](NC(=O)Nc2cccc(OC)c2)[C@@H](CO)O1	6.0	x	5.2	-3.8	x	4.8
CCOc1ccc2nc(NC(=O)CN3CCC(n4nnc5cc(C(F)(F)F)ccc54)CC3)sc2c1	-2.6	-7.1	2.0	38.5*	-8.6	1.2
CCCn1c(NC(=S)Nc2ccccc2)nc2ccccc21	2.6	10.2	5.6	6.7	-3.9	0.8
CCCCCCC(=O)Nc1nc(C)c(-c2csc(Nc3cc(OC)ccc3OC)n2)s1	70.0*	0.0	4.8	-7.3	-32.0	11.6
CSc1cccc(NC(=O)C2C3C=CC4(O3)C2C(=O)N(CCN2CCOCC2)C4C(=O)NC2CCCCC2)c1 (stereo unspecified)	5.8	-0.6	0.6	36.9*	0.3	-2.7
SMILES	SUMO1-SIM PPI	Rpn11 inh	MT1-MMP act inh	SKN-1 block	DNMT1 inh	CSN inh
O=C1C(=Cc2ccco2)C(=O)c2ccccc21	6.4	0.8	9.6	1.8	-2.1	-2.5
O=C(O)CCNc1ccc(NCCC(=O)O)c2c1C(=O)c1ccccc1C2=O	60.3*	-154.5	x	28.7	96.5*	-22.4
CCCc1nc2c3ccccc3ccn2c1Cc1ccc(OC)cc1C	-2.6	x	-19.1	18.1	-3.1	26.3
C=C(C)C(=O)Oc1ccc(N=Nc2ccc(C)cc2)ccc1=O	47.5*	-10.3	21.8	2.2	95.4*	21.5
CN(C)c1ncnc2c1ncn2[C@H]1CN(Cc2ccc(Cl)cc2)C[C@@H](CO)O1	0.8	-2.7	1.9	9.5	4.3	-3.0
S=C(NCc1ccccc1)C(=S)NCc1ccccc1	-8.1	-5.5	-2.5	38.4*	-6.2	1.4
c1ccc2c(c1)CCN(C1=Nc3cccc4cccc1c34)C2	-14.4	21.4	37.7	48.8*	-3.6	-0.2
CCc1nc2c(OCC(=O)c3ccc(F)cc3)cccn2c1N(C)C(=O)C(C)C	0.9	-5.7	-3.8	13.8	-1.1	2.1
COc1ccc(N(C(=O)CNC(=O)c2ccco2)C(C(=O)NC2CCCC2)c2cccnc2)cc1 (stereo unspecified)	1.8	-2.6	-1.3	-7.0	-0.7	3.6
Cc1cc2nc(-c3ccc(F)cc3)c(CC(C)(C)C)n2c(C)c1Br	1.4	-9.3	-5.0	-3.4	15.3	2.8
COc1ccc(-n2nc3c(N4CCC(C(=O)N5CCC(C)CC5)CC4)nnc(C)c3c2C)cc1	-8.3	x	-80.5	-0.6	0.5	63.9*
COc1ccc2c(c1)c(=O)oc1cc(OCC(=O)NC3CCCCC3)ccc12	-16.9	-13.3	11.1	25.2	51.7*	11.0
C[C@@H]1CCCCO[C@H](CN(C)Cc2ccc3c(c2)OCO3)[C@@H](C)CN([C@H](C)CO)C(=O)c2cc(NC(=O)c3ccccc3)ccc2O1	-1.3	-0.6	-0.8	-2.6	-0.9	-4.0
Cc1cc(C(=O)CSc2nnc(-c3cccs3)n2Cc2ccccc2)c(C)n1C	2.7	4.1	-5.4	35.8*	-4.7	0.9
COC(=O)C[C@@H]1CC[C@H](NS(=O)(=O)c2cccc(F)c2)[C@@H](CO)O1	10.1	x	-1.8	-16.4	x	-0.9
CC1=C(C(=O)N(C)C)CC(CC(=O)NCc2cccc3ccccc23)C(=O)N1Cc1ccc(F)cc1 (stereo unspecified)	-3.4	-1.1	-1.4	-3.9	1.9	-6.0
N#CCc1nn2c(-c3ccccc3)ccnc2c1C#N	-13.9	9.6	1.7	43.2*	-4.0	1.8
CCOc1cc(CNC2CCCC2)cc(Cl)c1OCc1ccc(F)cc1	-2.3	-13.4	-14.3	75.1*	2.3	-0.7
C=CCN(CC=C)Cc1c(O)ccc2c1oc(=O)c1ccccc12	16.1	-4.4	1.5	7.5	54.8*	-3.1
CC(=O)NS(=O)(=O)c1ccc(Nc2ccc([N+](=O)[O-])c3nonc23)cc1	-68.5	31.2	-44.8	35.4*	-6.4	14.3
CCNc1ccc(Br)cc(C(=O)/C=C/c2c(Cl)cccc2Cl)c1=O	20.4	54.0*	-29.9	-3.6	83.7*	36.5*
